Measured values: publication PMC10663723 (RSC Advances, 2023)
Values after ≈ are worked out from the molar mass of the structure shown.

Tests used:
[1] = MTT cell viability assay, HFF cells; type: cell-based; conditions: human, HFF cells (non-cancer human foreskin fibroblasts)
Method in brief: (§1)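 Cells plated at 10000/well in DMEM with 10% FBS and incubated 20 h at 37 °C, 5% CO2. Test compound (20 mg mL−1 DMSO stock, diluted in medium) was applied at 0.1–100 μg mL−1 for 48 h; 0.5% final DMSO served as vehicle control. MTT (0.5 mg mL−1) was added for 4 h at 37 °C in the dark, formazan was dissolved in DMSO, and absorbance was read at 570 nm.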

[2] = system: triple-negative breast cancer cells (MDA-MB-231); assay: MTT cell viability assay, MDA-MB-231 cells; type: cell-based, human; conditions: CC50 HFF / EC50 MDA-MB-231
Method in brief: as §1

lung cancer cells (A549) = assay: MTT cell viability assay, A549 cells; type: cell-based, human
Method in brief: as §1

[3] = system: cervical cancer cells (HeLa); assay: MTT cell viability assay, HeLa cells; type: cell-based; conditions: Homo sapiens, 48 h, read-out: EC50, HeLa
Method in brief: as §1

EC50 (lung cancer cells (A549); Homo sapiens, A549, 48 h, read-out: EC50, A549): 2.68 µg/mL (≈ 4.93 µM)
EC50 [3]: 1.69 µg/mL (≈ 3.11 µM)
Structure (SMILES): COc1cccc2c1C(=O)c1c(O)c3c(c(O)c1C2=O)C[C@@](O)(C(=O)CO)C[C@@H]3O[C@H]1C[C@H](N)[C@H](O)[C@H](C)O1 [doxorubicin]
CC50 at 48 h [1]: 8.96 µg/mL (≈ 16.5 µM)
SI (selectivity index) MDA-MB-231 with respect to HFF cells [2]: 2.73
SI (selectivity index) A549 with respect to HFF cells (lung cancer cells (A549); CC50 HFF / EC50 A549): 2.83
